# In ChEMBL document CHEMBL1136119, “Novel IKK inhibitors: beta-carbolines” (Bioorg Med Chem Lett, 2003):
# Columns and labels:
# [1] = biological target: T1, Inhibitor of nuclear factor kappa-B kinase subunit beta (Homo sapiens, UniProt O14920); assay: Inhibitory activity against IkappaB kinase(IKK) isolated from HeLa cells activated with recombinant […] in an ELISA phosphorylation assay.; assay type: cell-free
# T1 sequence (O14920 whole entry): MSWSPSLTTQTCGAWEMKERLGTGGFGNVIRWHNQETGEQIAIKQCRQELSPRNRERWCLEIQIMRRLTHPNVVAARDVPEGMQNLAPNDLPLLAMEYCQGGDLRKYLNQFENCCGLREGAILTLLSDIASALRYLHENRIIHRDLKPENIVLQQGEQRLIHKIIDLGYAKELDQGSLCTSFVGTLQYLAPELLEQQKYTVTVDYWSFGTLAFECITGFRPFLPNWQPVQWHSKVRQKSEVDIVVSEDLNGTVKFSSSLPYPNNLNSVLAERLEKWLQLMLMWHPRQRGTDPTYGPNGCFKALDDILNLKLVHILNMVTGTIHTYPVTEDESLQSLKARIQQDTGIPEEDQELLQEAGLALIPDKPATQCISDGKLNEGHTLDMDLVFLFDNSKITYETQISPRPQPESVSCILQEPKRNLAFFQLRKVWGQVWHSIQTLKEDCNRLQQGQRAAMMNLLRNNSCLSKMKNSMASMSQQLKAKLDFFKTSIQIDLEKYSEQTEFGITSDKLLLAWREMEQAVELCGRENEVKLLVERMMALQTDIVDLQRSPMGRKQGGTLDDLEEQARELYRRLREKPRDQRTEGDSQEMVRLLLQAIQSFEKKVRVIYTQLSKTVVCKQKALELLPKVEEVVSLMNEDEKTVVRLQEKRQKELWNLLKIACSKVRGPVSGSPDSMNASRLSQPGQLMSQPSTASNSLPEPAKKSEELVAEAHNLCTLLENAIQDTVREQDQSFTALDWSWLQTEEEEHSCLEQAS
# [2] = biological target: T2, cAMP-dependent protein kinase (PKA) (Homo sapiens, UniProt P22694+P17612+P22612); assay: Inhibitory activity against protein kinase A.; assay type: protein assay
# [3] = biological target: Protein kinase C (PKC); assay: Inhibitory activity against protein kinase C.; assay type: protein assay
# [4] = biological target: Casein kinase II (Homo sapiens, UniProt P19784+P67870+P68400); assay: Inhibitory activity against CKII kinase.; assay type: protein-complex assay
# Chain of Casein kinase II (P67870 whole entry): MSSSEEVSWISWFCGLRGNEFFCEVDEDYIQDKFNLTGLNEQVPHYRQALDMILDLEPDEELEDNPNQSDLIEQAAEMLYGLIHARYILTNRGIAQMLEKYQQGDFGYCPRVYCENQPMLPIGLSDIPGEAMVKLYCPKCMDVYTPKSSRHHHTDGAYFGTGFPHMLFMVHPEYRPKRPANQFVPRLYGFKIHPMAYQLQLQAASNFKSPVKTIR
# Chain of Casein kinase II (P68400 whole entry): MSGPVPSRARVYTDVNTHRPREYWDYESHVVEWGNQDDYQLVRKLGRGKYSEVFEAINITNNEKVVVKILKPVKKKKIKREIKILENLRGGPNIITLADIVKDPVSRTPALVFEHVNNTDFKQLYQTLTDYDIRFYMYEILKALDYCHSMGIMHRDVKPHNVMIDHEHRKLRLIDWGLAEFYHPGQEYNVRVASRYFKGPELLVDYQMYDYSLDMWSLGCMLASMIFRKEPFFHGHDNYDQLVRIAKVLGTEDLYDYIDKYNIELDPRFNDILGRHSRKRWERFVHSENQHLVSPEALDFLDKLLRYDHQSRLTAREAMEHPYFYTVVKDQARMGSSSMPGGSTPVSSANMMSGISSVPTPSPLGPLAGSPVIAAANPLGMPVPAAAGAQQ
# Chain of Casein kinase II (P19784 whole entry): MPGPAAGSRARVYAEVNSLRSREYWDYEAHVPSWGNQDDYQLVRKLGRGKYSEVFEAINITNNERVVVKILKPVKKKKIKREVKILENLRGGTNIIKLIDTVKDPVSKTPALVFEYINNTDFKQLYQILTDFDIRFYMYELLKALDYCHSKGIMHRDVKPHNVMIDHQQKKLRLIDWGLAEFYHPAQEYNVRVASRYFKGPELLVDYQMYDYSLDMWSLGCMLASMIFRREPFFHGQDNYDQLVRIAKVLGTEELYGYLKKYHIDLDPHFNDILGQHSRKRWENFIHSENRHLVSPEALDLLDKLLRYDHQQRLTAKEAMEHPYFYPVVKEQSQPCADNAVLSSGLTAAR
# [5] = tested on: Mus musculus; assay: Systemic level of TNF-alpha after oral administration in mice; assay type: functional
# Summary of the method: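 Female BALB/c mice given compound orally (50 mg/kg, 5 mL/kg), followed by intraperitoneal E. coli LPS (serotype 0127:B8); blood taken by cardiac puncture into heparin after CO2 euthanasia, spun at 4 °C, and plasma TNF-α measured relative to vehicle-treated controls.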
# [6] = biological target: NF-kappa-B essential modulator (Homo sapiens, UniProt Q9Y6K9); assay: Inhibition of GST-IkB phosphorylation by TNF-alpha stimulated HeLa cell lysate (IP-IKKgamma); assay type: functional, cell-free
# Chain of NF-kappa-B essential modulator (Q9Y6K9 whole entry): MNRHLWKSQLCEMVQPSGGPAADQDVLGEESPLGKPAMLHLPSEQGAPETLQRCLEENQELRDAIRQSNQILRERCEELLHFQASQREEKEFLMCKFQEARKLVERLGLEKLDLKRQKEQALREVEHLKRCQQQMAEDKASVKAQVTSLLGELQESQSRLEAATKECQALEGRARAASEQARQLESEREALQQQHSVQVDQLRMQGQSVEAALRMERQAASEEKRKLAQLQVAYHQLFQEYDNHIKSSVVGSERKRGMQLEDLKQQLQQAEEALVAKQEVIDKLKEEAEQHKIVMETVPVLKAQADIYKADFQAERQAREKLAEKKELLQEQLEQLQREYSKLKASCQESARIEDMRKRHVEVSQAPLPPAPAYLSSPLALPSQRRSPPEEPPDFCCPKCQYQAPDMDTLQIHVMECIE
# Summary of the method: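 Endogenous IKK complex immunoprecipitated with anti-IKKγ antibody from HeLa cells stimulated with TNF-α (20 ng/mL, 5 min) and lysed in NP-40 IP buffer; beads preincubated with varying inhibitor concentrations 30 min at 30 °C; reaction started with bacterially expressed GST-IκB[5-55] plus MgATP with [γ-32P]ATP, 30 min at 30 °C; phosphorylated substrate quantified by SDS-PAGE and phosphorimaging; IC50.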
# [7] = biological target: Casein kinase II (Homo sapiens) (UniProt P67870+P68400+P19784); assay: Inhibition of the casein kinase CKII at 25 uM; assay type: protein-complex assay
# [8] = biological target: Protein kinase C (PKC) (Homo sapiens) (UniProt O94806+P41743+P17252+P05129+Q05655+P05771+Q05513+Q02156+P24723+Q15139+Q04759); assay: Inhibition of Protein kinase C at 25 uM; assay type: protein assay
# [9] = tested on: HeLa; assay: Inhibition of IkappaB kinase(IKK) from HeLa cells activated by recombinant MEKK1 in ELISA at 25 uM; assay type: cell-based; settings: Homo sapiens
# [10] = biological target: T2, cAMP-dependent protein kinase (PKA); assay: Inhibition of Protein kinase A at 25 uM; assay type: protein assay
SMILES,IC50 [1] [µM],IC50 [2] [µM],IC50 [3] [µM],IC50 [4] [µM],EC50 [6] [µM],Reduction [5] [%],inhibition [7] [%],inhibition [8] [%],inhibition [9] [%],inhibition [10] [%]
CCOc1c(Cl)cc2c3cc[nH]cc-3nc2c1Cl,0.14,> 25,> 25,> 25,–,–,–,–,–,–
c1ccc2c(c1)[nH]c1cnccc12 [NORHARMANE],15,> 25,> 25,> 25,–,–,–,–,–,–
Clc1cc(Cl)c2[nH]c3cnccc3c2c1,0.2,> 25,> 25,> 25,–,–,–,–,–,–
Clc1cc2c3cc[nH]cc-3nc2c(Cl)c1OCC1CCCCC1,3,> 25,> 25,> 25,–,–,–,–,–,–
COc1ccc2[nH]c3cnccc3c2c1Br,1,–,15,2,–,–,75,65,90,10
COc1ccc(C(=O)Nc2cc(Cl)cc3c2[nH]c2cnccc23)cc1,1.3,> 25,> 25,> 25,–,–,–,–,–,–
Oc1c(Cl)cc2c3cc[nH]cc-3nc2c1Cl,11,> 25,> 25,> 25,–,–,–,–,–,–
COc1ccc2[nH]c3cnccc3c2c1,4,> 25,> 25,> 25,–,–,–,–,–,–
Clc1cc2c([nH]c3cnccc32)c(Cl)c1OCC1CC1,0.08,> 25,> 25,> 25,–,–,–,–,–,–
Fc1ccc2[nH]c3cnccc3c2c1,2,> 25,> 25,> 25,–,–,–,–,–,–
Brc1ccc2[nH]c3cnccc3c2c1,0.6,> 25,> 25,> 25,–,–,–,–,–,–
Clc1cc(NCc2ccccc2)c2[nH]c3cnccc3c2c1,> 20,> 25,> 25,> 25,–,–,–,–,–,–
Clc1ccc2[nH]c3cnccc3c2c1,0.6,> 25,> 25,> 25,–,–,–,–,–,–
COc1ccccc1C(=O)Nc1cc(Cl)cc2c1[nH]c1cnccc12,> 20,> 25,> 25,> 25,–,–,–,–,–,–
COc1c(Cl)cc2c3cc[nH]cc-3nc2c1Cl,0.17,> 25,> 25,> 25,–,–,–,–,–,–

# The next lines start with results.
IC50 [1] [µM],IC50 [2] [µM],IC50 [3] [µM],IC50 [4] [µM],EC50 [6] [µM],SMILES,Reduction [5] [%],inhibition [7] [%],inhibition [8] [%],inhibition [9] [%],inhibition [10] [%]
3.2,–,–,–,–,O=C(Oc1c(Cl)cc2c3cc[nH]cc-3nc2c1Cl)N1CCOCC1,–,–,–,–,–
3,> 25,> 25,> 25,–,O=C(Cc1ccccn1)Nc1cc(Cl)cc2c1[nH]c1cnccc12,–,–,–,–,–
1.8,–,–,–,–,CNc1cc(Cl)cc2c3cc[nH]cc-3nc12,–,–,–,–,–
0.1,> 25,> 25,> 25,0.15,O=C(Nc1cc(Cl)cc2c1[nH]c1cnccc12)c1cccnc1,60,–,–,–,–
8.3,> 25,> 25,> 25,–,CS(=O)(=O)Nc1cc(Cl)cc2c3cc[nH]cc-3nc12,–,–,–,–,–
0.7,> 25,> 25,> 25,–,COC(=O)Nc1cc(Cl)cc2c3cc[nH]cc-3nc12,–,–,–,–,–
1,> 25,> 25,> 25,–,O=C(Nc1cc(Cl)cc2c1[nH]c1cnccc12)c1ccccn1,–,–,–,–,–
> 20,> 25,> 25,> 25,–,O=C(CCCO)Nc1cc(Cl)cc2c3cc[nH]cc-3nc12,–,–,–,–,–
1.8,–,–,–,–,CN(C)c1cc(Cl)cc2c3cc[nH]cc-3nc12,–,–,–,–,–
1.3,–,–,–,–,Nc1cc(Cl)cc2c3cc[nH]cc-3nc12,–,–,–,–,–
0.7,> 25,> 25,> 25,–,O=C(Nc1cc(Cl)cc2c1[nH]c1cnccc12)c1ccccc1,–,–,–,–,–
0.6,> 25,> 25,> 25,–,CC(=O)Nc1cc(Cl)cc2c3cc[nH]cc-3nc12,–,–,–,–,–
1.1,–,–,–,–,FC(F)(F)c1ccc2[nH]c3cnccc3c2c1,–,–,–,–,–
4,> 25,> 25,> 25,–,O=[N+]([O-])c1cc(Cl)cc2c3cc[nH]cc-3nc12,–,–,–,–,–
0.6,> 25,> 25,> 25,–,COc1cccc(C(=O)Nc2cc(Cl)cc3c2[nH]c2cnccc23)c1,–,–,–,–,–
> 20,> 25,> 25,> 25,–,O=S(=O)(Nc1cc(Cl)cc2c1[nH]c1cnccc12)c1ccccc1,–,–,–,–,–
> 20,> 25,> 25,> 25,–,O=C(Nc1cc(Cl)cc2c1[nH]c1cnccc12)N1CCOCC1,–,–,–,–,–
0.3,> 25,> 25,> 25,–,O=C(Nc1cc(Cl)cc2c1[nH]c1cnccc12)c1ccncc1,–,–,–,–,–
1.1,–,–,–,–,N#Cc1ccc2[nH]c3cnccc3c2c1,–,–,–,–,–
> 20,> 25,> 25,> 25,–,CNC(=O)Nc1cc(Cl)cc2c3cc[nH]cc-3nc12,–,–,–,–,–
